According to ChEMBL document CHEMBL4265871, “Novel alkylated azoles as potent antifungals” (Eur J Med Chem, 2017):
In brackets after ≈: the same amount, converted by molar mass.

Tests used:
Candida albicans [1] = assay: Antifungal activity against Candida albicans ATCC 10231 incubated for 48 hrs by modified CLSI M27-A3 protocol based method; assay type: functional; details: ATCC 10231, 48 h; for MIC: read-out: MIC100
Summary of the method: (§1)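 For C. albicans ATCC 10231, C. krusei ATCC 6258 and C. parapsilosis ATCC 22019, MIC-0 was read, meaning complete growth inhibition. For azole controls, MIC-2 (50% growth inhibition) was reported instead. Caspofungin and voriconazole were tested here; other controls came from earlier work.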

Candida albicans [2] = assay: Antifungal activity against Candida albicans ATCC 64124 incubated for 48 hrs by modified CLSI M27-A3 protocol based method; assay type: functional; details: ATCC 64124, 48 h
Candida albicans [3] = assay: Antifungal activity against ITC and FLC-susceptible Candida albicans ATCC MYA-2876 incubated for 48 hrs by modified CLSI M27-A3 protocol based method; assay type: functional; details: ATCC MYA-2876, 48 h; for MIC: read-out: MIC100
Summary of the method: (§2)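 Because these Candida strains show trailing growth, MIC-2 was read, meaning 50% growth inhibition. Caspofungin and voriconazole were tested here; other controls came from earlier work.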

Candida albicans [4] = assay: Antifungal activity against ITC and FLC-resistant Candida albicans ATCC MYA-90819 incubated for 48 hrs by modified CLSI M27-A3 protocol based method; assay type: functional; details: ATCC MYA-90819, 48 h
Candida albicans [5] = assay: Antifungal activity against ITC and FLC-susceptible Candida albicans ATCC MYA-2310 incubated for 48 hrs by modified CLSI M27-A3 protocol based method; assay type: functional; details: ATCC MYA-2310, 48 h; for MIC: read-out: MIC100
Candida albicans [6] = assay: Antifungal activity against ITC and FLC-resistant Candida albicans ATCC 1237 incubated for 48 hrs by modified CLSI M27-A3 protocol based method; assay type: functional; details: ATCC 1237, 48 h; summary of the method: as §2
Candida albicans [7] = assay: Antifungal activity against ITC and FLC-resistant Candida albicans ATCC MYA-1003 incubated for 48 hrs by modified CLSI M27-A3 protocol based method; assay type: functional; details: ATCC MYA-1003, 48 h; summary of the method: as §2
Nakaseomyces glabratus = assay: Antifungal activity against Candida glabrata ATCC 2001 incubated for 48 hrs by modified CLSI M27-A3 protocol based method; assay type: functional; details: ATCC 2001, 48 h
Pichia kudriavzevii = assay: Antifungal activity against Candida krusei ATCC 6258 incubated for 48 hrs by modified CLSI M27-A3 protocol based method; assay type: functional; details: ATCC 6258, 48 h; for MIC: read-out: MIC100; summary of the method: as §1
Candida parapsilosis = assay: Antifungal activity against Candida parapsilosis ATCC 22019 incubated for 48 hrs by modified CLSI M27-A3 protocol based method; assay type: functional; details: Lodderomyces parapsilosis, ATCC 22019, 48 h; for MIC: read-out: MIC100; summary of the method: as §1
Aspergillus flavus = assay: Antifungal activity against Aspergillus flavus ATCC MYA-3631 incubated for 48 hrs by CLSI M38-A2 protocol based method; assay type: functional; details: ATCC MYA-3631, 48 h; for MIC: read-out: MIC100
Aspergillus nidulans = assay: Antifungal activity against Aspergillus nidulans ATCC 38163 incubated for 48 hrs by CLSI M38-A2 protocol based method; assay type: functional; details: ATCC 38163, 48 h; for MIC: read-out: MIC100
Aspergillus terreus = assay: Antifungal activity against Aspergillus terreus ATCC MYA-3633 incubated for 48 hrs by CLSI M38-A2 protocol based method; assay type: functional; details: ATCC MYA-3633, 48 h; for MIC: read-out: MIC100
[8] = Hemolytic activity in mouse erythrocytes assessed as hemolysis level at 1.95 ug/ml incubated for 1 hr at 37 degC; assay type: ADME, cell-based, Erythrocyte; details: read-out: Activity
Summary of the method: (§3)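 Mouse erythrocytes incubated 1 h at 37 °C with test agents over 1.95 to 125 µg/mL. Percent lysis is read for each concentration.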

[9] = Hemolytic activity in mouse erythrocytes assessed as hemolysis level at 3.9 ug/ml incubated for 1 hr at 37 degC; assay type: ADME, cell-based, Erythrocyte; details: read-out: Activity; summary of the method: as §3
[10] = Hemolytic activity in mouse erythrocytes assessed as hemolysis level at 7.8 ug/ml incubated for 1 hr at 37 degC; assay type: ADME, cell-based, Erythrocyte; details: read-out: Activity; summary of the method: as §3
[11] = Hemolytic activity in mouse erythrocytes assessed as hemolysis level at 15.6 ug/ml incubated for 1 hr at 37 degC; assay type: ADME, cell-based, Erythrocyte; details: read-out: Activity; summary of the method: as §3
[12] = Hemolytic activity in mouse erythrocytes assessed as hemolysis level at 31.3 ug/ml incubated for 1 hr at 37 degC; assay type: ADME, cell-based, Erythrocyte; details: read-out: Activity; summary of the method: as §3
[13] = Hemolytic activity in mouse erythrocytes assessed as hemolysis level at 125 ug/ml incubated for 1 hr at 37 degC; assay type: ADME, cell-based, Erythrocyte; details: read-out: Activity; summary of the method: as §3
in vitro = details: mouse, erythrocyte
A549 = assay: Toxicity in human A549 cells assessed as cell viability at 15.6 ug/ml incubated for 24 hrs by resazurin dye based assay; details: a549, 24 h
BEAS-2B = assay: Toxicity in human BEAS2B cells assessed as cell viability at 15.6 ug/ml incubated for 24 hrs by resazurin dye based assay

SMILES	MIC (Candida albicans [1])	MIC50 (Candida albicans [2])	MIC50 (Candida albicans [3])	MIC50 (Candida albicans [4])	MIC50 (Candida albicans [5])	MIC50 (Candida albicans [6])	MIC50 (Candida albicans [7])	MIC50 (Nakaseomyces glabratus)	MIC (Pichia kudriavzevii)	MIC (Candida parapsilosis)	MIC (Aspergillus flavus)	MIC (Aspergillus nidulans)	MIC (Aspergillus terreus)	also measured
CC(O)(Cn1cncn1)c1ccc(Cl)cc1Cl (configuration not stated)	> 115 µM	> 115 µM	28.7 µM (≈ 7.81 µg/mL)	7.2 µM (≈ 1.96 µg/mL)	> 115 µM	> 115 µM	> 115 µM	14.3 µM (≈ 3.89 µg/mL)	14.3 µM (≈ 3.89 µg/mL)	0.88 µM (≈ 0.239 µg/mL)	> 115 µM	7.2 µM (≈ 1.96 µg/mL)	> 115 µM	
C[C@@H]1[C@H](O)[C@@H](C)/C=C/C=C/C=C/C=C/C=C/C=C/C=C/[C@H](O[C@@H]2O[C@H](C)[C@@H](O)[C@H](N)[C@@H]2O)C[C@@H]2O[C@](O)(C[C@@H](O)C[C@@H](O)[C@H](O)CC[C@@H](O)C[C@@H](O)CC(=O)O[C@H]1C)C[C@H](O)[C@H]2C(=O)O [AMPHOTERICIN B]										2.1 µM (≈ 1.94 µg/mL)		16.9 µM (≈ 15.6 µg/mL)	4.2 µM (≈ 3.88 µg/mL)	MIC (Candida albicans [3]): 2.1 µM (≈ 1.94 µg/mL); MIC (Candida albicans [4]): 1.1 µM (≈ 1.02 µg/mL); MIC (Candida albicans [5]): 2.1 µM (≈ 1.94 µg/mL); MIC (Nakaseomyces glabratus): 2.1 µM (≈ 1.94 µg/mL); hemolysis at 1 h, 1.95 ug/ml [8]: 1.7%; hemolysis at 1 h, 3.9 ug/ml [9]: 3.4%; hemolysis at 1 h, 7.8 ug/ml [10]: 3.7%; hemolysis at 1 h, 15.6 ug/ml [11]: 32%; hemolysis at 1 h, 31.3 ug/ml [12]: 80%; hemolysis at 1 h, 125 ug/ml [13]: 92.6%; hemolysis at 1 h (in vitro): 90.3%; viability (A549): 30%; viability (BEAS-2B): 30%
CCCCCCCCCCCCC(O)(Cn1cncn1)c1ccc(F)cc1F (configuration not stated)	> 79.5 µM	> 79.5 µM	19.8 µM (≈ 7.79 µg/mL)	> 79.5 µM	19.8 µM (≈ 7.79 µg/mL)	19.8 µM (≈ 7.79 µg/mL)	> 79.5 µM	2.5 µM (≈ 0.984 µg/mL)	> 79.5 µM	5 µM (≈ 1.97 µg/mL)	> 79.5 µM	1.2 µM (≈ 0.472 µg/mL)	9.9 µM (≈ 3.9 µg/mL)	
CCC(O)(Cn1cncn1)c1ccc(F)cc1F (configuration not stated)	61.6 µM (≈ 15.6 µg/mL)	> 124 µM	61.6 µM (≈ 15.6 µg/mL)	124 µM (≈ 31.3 µg/mL)	> 124 µM	> 124 µM	30.8 µM (≈ 7.8 µg/mL)	> 124 µM	30.8 µM (≈ 7.8 µg/mL)	1.9 µM (≈ 0.481 µg/mL)	> 124 µM	124 µM (≈ 31.3 µg/mL)	> 124 µM	
CCCC(O)(Cn1cncn1)c1ccc(F)cc1F (configuration not stated)	14.6 µM (≈ 3.9 µg/mL)	117 µM (≈ 31.3 µg/mL)	58.4 µM (≈ 15.6 µg/mL)	58.4 µM (≈ 15.6 µg/mL)	29.2 µM (≈ 7.8 µg/mL)	117 µM (≈ 31.3 µg/mL)	14.6 µM (≈ 3.9 µg/mL)	> 117 µM	0.22 µM (≈ 0.0588 µg/mL)	0.22 µM (≈ 0.0588 µg/mL)	> 117 µM	29.2 µM (≈ 7.8 µg/mL)	58.4 µM (≈ 15.6 µg/mL)	
CCC(C)n1ncn(-c2ccc(N3CCN(c4ccc(OCC5COC(Cn6cncn6)(c6ccc(Cl)cc6Cl)O5)cc4)CC3)cc2)c1=O (configuration not stated) [ITRACONAZOLE]		> 88.6 µM	11.1 µM (≈ 7.83 µg/mL)	44.4 µM (≈ 31.3 µg/mL)	44.4 µM (≈ 31.3 µg/mL)	44.4 µM (≈ 31.3 µg/mL)	44.4 µM (≈ 31.3 µg/mL)	11.1 µM (≈ 7.83 µg/mL)						MIC50 (Candida albicans [1]): 0.71 µM (≈ 0.501 µg/mL); MIC50 (Pichia kudriavzevii): 0.68 µM (≈ 0.48 µg/mL); MIC50 (Candida parapsilosis): 0.17 µM (≈ 0.12 µg/mL); MIC50 (Aspergillus flavus): 0.68 µM (≈ 0.48 µg/mL); MIC50 (Aspergillus nidulans): 0.28 µM (≈ 0.198 µg/mL); MIC50 (Aspergillus terreus): 1.4 µM (≈ 0.988 µg/mL)
CC[C@H](C)C[C@H](C)CCCCCCCCC(=O)N[C@H]1C[C@@H](O)[C@@H](NCCN)NC(=O)[C@@H]2[C@@H](O)CCN2C(=O)[C@H]([C@H](O)CCN)NC(=O)[C@H]([C@H](O)[C@@H](O)c2ccc(O)cc2)NC(=O)[C@@H]2C[C@@H](O)CN2C(=O)[C@H]([C@@H](C)O)NC1=O [CASPOFUNGIN]	0.8 µM (≈ 0.875 µg/mL)								0.4 µM (≈ 0.437 µg/mL)	1.6 µM (≈ 1.75 µg/mL)	> 25.8 µM	> 26 µM	> 25.8 µM	MIC (Candida albicans [2]): 0.2 µM (≈ 0.219 µg/mL); MIC (Candida albicans [3]): 0.05 µM (≈ 0.0547 µg/mL); MIC (Candida albicans [4]): 0.1 µM (≈ 0.109 µg/mL); MIC (Candida albicans [5]): 0.1 µM (≈ 0.109 µg/mL); MIC (Candida albicans [6]; read-out: MIC100): 0.2 µM (≈ 0.219 µg/mL); MIC (Candida albicans [7]; read-out: MIC100): 0.4 µM (≈ 0.437 µg/mL); MIC (Nakaseomyces glabratus): 0.05 µM (≈ 0.0547 µg/mL)
N[n+]1cnn(CC(=O)c2ccc(Cl)cc2Cl)c1	> 102 µM	> 102 µM	> 102 µM	> 102 µM	> 102 µM	> 102 µM	> 102 µM	> 102 µM	> 102 µM	> 102 µM	> 102 µM	> 102 µM	> 102 µM	
